From ChEMBL document CHEMBL4706714 (Bioorg Med Chem, 2021)
Activity calls are given as the source filed them. The calls are words filed in the database; no cut-off is given here.

Key:
[1] = molecular target: Folate receptor alpha (Homo sapiens) (UniProt P15328); experiment: Displacement of [3H]-folic acid from human FRalpha expressed in Chinese Hamster MTXRII-OuaR2-4 R2 cells after 15 mins by liquid scintillation counting method; assay type: cell-based
Procedure, shortened: (§1)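 RT16 (FRα) or D4 (FRβ) CHO transfectants, 1 × 10^6 cells, adhered 24 h; washed at 4 °C with DPBS, pH 3.5 acetate buffer to strip bound folate, then HBS pH 7.4. Incubated 15 min at 0 °C with 50 nM [3H]folic acid plus competitor 0–1 μM; bound label per mg protein (Folin-phenol).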

[2] = molecular target: Folate receptor beta (Homo sapiens) (UniProt P14207); experiment: Displacement of [3H]-folic acid from human FRbeta expressed in Chinese Hamster MTXRII-OuaR2-4 R2 cells after 15 mins by liquid scintillation counting method; assay type: cell-based; procedure, shortened: as §1
[3] = Inhibition of human full length N-terminal His-tagged GARFTase expressed in Chinese Hamster MTXRII-OuaR2-4 R2 cells assessed as reduction in THF formation using 10-CHOTHF as substrate by spectrophotometric method
[4] = tested on: KB; experiment: Antiproliferative activity against human KB cells assessed as reduction in cell viability after 96 hrs in presence of adenosine by CellTiter-blue assay; assay type: functional, cell-based
Procedure, shortened: (§2)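 KB cells, 4000 cells/well, in folate-free RPMI 1640 with 10% dialyzed FBS and 2 nM leucovorin. A range of drug concentrations was co-incubated with adenosine (60 μM) or thymidine (10 μM) for 96 h at 37 °C. Proliferation was read by CellTiter-blue fluorescence. Data are representative of at least triplicate experiments.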

[5] = tested on: KB; experiment: Antiproliferative activity against human KB cells assessed as reduction in cell viability after 96 hrs in presence of thymidine by CellTiter-blue assay; assay type: functional, cell-based; procedure, shortened: as §2
[6] = tested on: IGROV-1; experiment: Antiproliferative activity against human IGROV1 cells assessed as reduction in cell viability after 96 hrs in presence of folic acid by CellTiter-blue assay; assay type: functional, cell-based; details: IGROV-1, 96 h
Procedure, shortened: (§3)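 Cells grown in folate-free RPMI with 10% dialyzed FBS, 2 nM leucovorin, 2 mM L-glutamine; 2500–5000 cells/well, inhibitors 0–1000 nM, with 200 nM folic acid added in parallel wells to block FR uptake.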

[7] = tested on: KB; experiment: Antiproliferative activity against human KB cells assessed as reduction in cell viability after 96 hrs in presence of folic acid by CellTiter-blue assay; assay type: functional, cell-based; procedure, shortened: as §3
[8] = tested on: IGROV-1; experiment: Antiproliferative activity against human IGROV1 cells assessed as reduction in cell viability after 96 hrs by CellTiter-blue assay; assay type: functional, cell-based; details: IGROV-1, 96 h
[9] = molecular target: T1, Bifunctional purine biosynthesis protein ATIC (Homo sapiens, UniProt P31939); experiment: Inhibition of human full length N-terminal His-tagged ATIC expressed in Chinese Hamster MTXRII-OuaR2-4 R2 cells assessed as reduction in THF formation using 10-CHOTHF as substrate by spectrophotometric method
Target sequence in this assay (P31939 whole entry): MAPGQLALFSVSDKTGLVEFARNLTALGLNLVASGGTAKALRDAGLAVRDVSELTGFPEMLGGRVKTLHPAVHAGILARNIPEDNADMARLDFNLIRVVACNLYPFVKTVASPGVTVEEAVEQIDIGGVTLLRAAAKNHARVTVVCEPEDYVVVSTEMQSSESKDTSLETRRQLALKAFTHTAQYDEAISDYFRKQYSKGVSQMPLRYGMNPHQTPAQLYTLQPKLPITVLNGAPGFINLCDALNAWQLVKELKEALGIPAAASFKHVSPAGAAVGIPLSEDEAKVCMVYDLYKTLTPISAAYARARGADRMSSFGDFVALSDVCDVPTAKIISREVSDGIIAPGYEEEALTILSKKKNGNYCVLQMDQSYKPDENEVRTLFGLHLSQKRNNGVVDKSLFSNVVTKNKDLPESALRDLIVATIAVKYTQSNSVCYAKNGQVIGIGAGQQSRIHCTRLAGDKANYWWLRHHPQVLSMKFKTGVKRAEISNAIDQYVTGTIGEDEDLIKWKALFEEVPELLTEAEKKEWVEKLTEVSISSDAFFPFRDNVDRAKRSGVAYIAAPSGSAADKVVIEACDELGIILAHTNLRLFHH

[10] = tested on: IGROV-1; experiment: Inhibition of de nova purine biosynthesis in human IGROV1 assessed as decrease in AMP level at 1 uM after 48 hrs by LC-MS/MS analysis; assay type: functional
Procedure, shortened: (§4)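 NCI-IGROV1 ovarian cells in folate-free RPMI, 10% FBS, 2 mM L-glutamine, five replicate dishes, adhered 24 h; medium replaced and 1 μM inhibitor or DMSO vehicle added for 48 h. Extracted metabolites measured by reverse-phase LC-MS, negative ion mode, identified by exact mass and retention time against standards; normalized to cell protein; expressed relative to vehicle control.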

[11] = molecular target: T1, Bifunctional purine biosynthesis protein ATIC; experiment: Inhibition of AICARFTase in human IGROV1 assessed as decrease in ZMP level at 1 uM after 48 hrs by LC-MS/MS analysis relative to control; details: IGROV-1; procedure, shortened: as §4
Target sequence in this assay (P31939 whole entry, looked up): as the sequence (P31939 whole entry) above

[12] = Cytotoxicity against Chinese Hamster MTXRII-OuaR2-4 R2 cells assessed as reduction in cell proliferation after 96 hrs by CellTiter-blue assay; assay type: cell-based; details: Cricetulus griseus, R2, 96 h
[13] = Inhibition of de nova purine biosynthesis in human IGROV1 assessed as decrease in IMP level at 1 uM after 48 hrs by LC-MS/MS analysis relative to control; assay type: functional; details: IGROV-1; procedure, shortened: as §4
[14] = tested on: IGROV-1; experiment: Inhibition of GARFTase in human IGROV1 assessed as increase in GAR level at 1 uM after 48 hrs by LC-MS/MS analysis; procedure, shortened: as §4
[15] = tested on: IGROV-1; experiment: Inhibition of GARFTase in human IGROV1 assessed as decrease in fGAR level at 1 uM after 48 hrs by LC-MS/MS analysis relative to control; procedure, shortened: as §4
[16] = Inhibition of de nova purine biosynthesis in human IGROV1 assessed as decrease in ATP level at 1 uM after 48 hrs by LC-MS/MS analysis relative to control; assay type: functional; details: IGROV-1; procedure, shortened: as §4
[17] = tested on: KB; experiment: Antiproliferative activity against human KB cells assessed as reduction in cell viability after 96 hrs by CellTiter-blue assay; assay type: functional, cell-based
[18] = Inhibition of de nova purine biosynthesis in human IGROV1 assessed as decrease in ADP level at 1 uM after 48 hrs by LC-MS/MS analysis relative to control; assay type: functional; details: IGROV-1; procedure, shortened: as §4

Folate receptor beta (Homo sapiens), sequence (P14207 17-230 limits assumed): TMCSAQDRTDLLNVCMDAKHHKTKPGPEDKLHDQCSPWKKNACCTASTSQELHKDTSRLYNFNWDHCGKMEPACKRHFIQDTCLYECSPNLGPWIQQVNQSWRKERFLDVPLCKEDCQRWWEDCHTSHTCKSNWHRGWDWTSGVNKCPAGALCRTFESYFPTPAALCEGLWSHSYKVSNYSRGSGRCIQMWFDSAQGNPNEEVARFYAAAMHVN
Folate receptor alpha (Homo sapiens), sequence (P15328 25-234 limits assumed): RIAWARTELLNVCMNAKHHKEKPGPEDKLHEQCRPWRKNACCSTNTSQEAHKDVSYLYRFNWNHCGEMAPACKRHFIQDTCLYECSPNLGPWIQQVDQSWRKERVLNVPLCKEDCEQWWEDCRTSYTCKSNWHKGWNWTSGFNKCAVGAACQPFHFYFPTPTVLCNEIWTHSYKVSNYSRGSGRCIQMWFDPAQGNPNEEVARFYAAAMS

Molecule `Nc1nc2sc(CCCCc3ccc(C(=O)N[C@@H](CCC(=O)O)C(=O)O)s3)cc2c(=O)[nH]1` has an Activity [1] of 89%, an Activity [2] of 60% and a Ki [3] of 1.36 µM. For the same molecule, the Activity [4] was “inactive”, the Activity [5] was “Active” and the IC50 [6] was greater than 1 µM. It also gave an IC50 [7] greater than 1 µM, an IC50 [8] of 0.0101 µM and a Ki [9] of 5.15 µM. For the same molecule, the inhibition [10] was “Active”, the inhibition [11] was “Active” and the IC50 [12] was greater than 1 µM. For the same molecule, the inhibition at 1 µM [13] was 60%, the fold change (FC) [14] was 150 and the inhibition [15] was 50%. For the same molecule, the inhibition at 1 µM [16] was 75%, the IC50 [17] was 0.0021 µM and the inhibition at 1 µM [18] was 60%.

For `Nc1nc2sc(CCCCc3ccc(C(=O)N[C@@H](CCC(=O)O)C(=O)O)cc3)cc2c(=O)[nH]1`, the Activity [4] was “inactive”, the Activity [5] was “Active” and the IC50 [6] was greater than 1 µM. The IC50 [7] was greater than 1 µM, the Ki [9] was 9.48 µM and the IC50 [12] was greater than 1 µM.

With `Nc1nc2[nH]c(CCCc3ccc(C(=O)N[C@@H](CCC(=O)O)C(=O)O)s3)cc2c(=O)[nH]1` the inhibition [10] was “Active”, the inhibition [11] was 50% and the inhibition at 1 µM [13] was 60%. For the same molecule, the fold change (FC) [14] was 150, the inhibition [15] was 99% and the inhibition at 1 µM [16] was 75%. For the same molecule, the inhibition at 1 µM [18] was 60%.

In the case of `Nc1nc2sc(CCCCc3cc(C(=O)N[C@@H](CCC(=O)O)C(=O)O)cs3)cc2c(=O)[nH]1`, the Ki [3] is reported as 0.15 µM, the Activity [4] is reported as “inactive” and the Activity [5] is reported as “Active”. The IC50 [6] was greater than 1 µM, the IC50 [7] was greater than 1 µM and the IC50 [8] was greater than 1 µM. For the same molecule, the Ki [9] was 1.07 µM, the IC50 [12] was greater than 1 µM and the IC50 [17] was 0.00474 µM.

`Nc1nc2sc(CCCCc3ccc(C(=O)N[C@@H](CCC(=O)O)C(=O)O)o3)cc2c(=O)[nH]1` showed an Activity [1] of 89%, an Activity [2] of 60% and a Ki [3] of 10.7 µM. The Activity [4] was “inactive”, the Activity [5] was “Active” and the IC50 [6] was greater than 1 µM. For the same molecule, the IC50 [7] was greater than 1 µM, the IC50 [8] was greater than 1 µM and the Ki [9] was 24.7 µM. It also gave an IC50 [12] greater than 1 µM and an IC50 [17] of 0.0079 µM.

For `Nc1nc2sc(CCCCc3csc(C(=O)N[C@@H](CCC(=O)O)C(=O)O)c3)cc2c(=O)[nH]1`, the Ki [3] was greater than 150 µM, the Activity [4] was “inactive” and the Activity [5] was “Active”. The IC50 [6] was greater than 1 µM, the IC50 [7] was greater than 1 µM and the IC50 [8] was 0.108 µM. The Ki [9] was 8.03 µM, the IC50 [12] was greater than 1 µM and the IC50 [17] was 0.00685 µM.

Work on `Nc1nc2[nH]cc(CCc3ccc(C(=O)N[C@@H](CCC(=O)O)C(=O)O)cc3)c2c(=O)[nH]1` [PEMETREXED] yielded a Ki [3] greater than 150 µM.

In the case of `Nc1nc2sc(CCCc3csc(C(=O)N[C@@H](CCC(=O)O)C(=O)O)c3)cc2c(=O)[nH]1`, the Activity [4] is reported as “inactive”, the Activity [5] is reported as “Active” and the IC50 [6] is reported as greater than 1 µM. For the same molecule, the IC50 [7] was greater than 1 µM, the IC50 [8] was 0.0867 µM and the Ki [9] was 19.8 µM. For the same molecule, the IC50 [12] was greater than 1 µM and the IC50 [17] was 0.00148 µM.

In the case of `Nc1nc2[nH]cc(CCCCc3ccc(C(=O)N[C@@H](CCC(=O)O)C(=O)O)cc3)c2c(=O)[nH]1`, the Activity [4] is reported as “inactive” and the Activity [5] is reported as “Active”.

For `Nc1nc2sc(CCCc3cc(C(=O)N[C@@H](CCC(=O)O)C(=O)O)cs3)cc2c(=O)[nH]1`, the Ki [3] was 0.91 µM, the Activity [4] was “inactive” and the Activity [5] was “Active”. For the same molecule, the IC50 [6] was greater than 1 µM, the IC50 [7] was greater than 1 µM and the IC50 [8] was 0.026 µM. The Ki [9] was 8.37 µM, the IC50 [12] was greater than 1 µM and the IC50 [17] was 0.00182 µM.

In the case of `Nc1nc2sc(CCCc3ccc(C(=O)N[C@@H](CCC(=O)O)C(=O)O)s3)cc2c(=O)[nH]1`, the Activity [1] is reported as 89%, the Activity [2] is reported as 60% and the Ki [3] is reported as 8.19 µM. The Activity [4] was “inactive”, the Activity [5] was “Active” and the IC50 [6] was greater than 1 µM. It also gave an IC50 [7] greater than 1 µM, an IC50 [8] of 0.0541 µM and a Ki [9] of 14.5 µM. For the same molecule, the inhibition [10] was “Active”, the inhibition [11] was “Active” and the IC50 [12] was greater than 1 µM. The inhibition at 1 µM [13] was 60%, the fold change (FC) [14] was 150 and the inhibition [15] was 75%. The inhibition at 1 µM [16] was 75%, the IC50 [17] was 0.00142 µM and the inhibition at 1 µM [18] was 60%.
